Data as given in ChEMBL document CHEMBL3813640, “Design and synthesis of potent and selective pyridazin-4(1H)-one-based PDE10A inhibitors interacting with Tyr683 in the PDE10A selectivity pocket” (Bioorg Med Chem, 2016).

Molecular target: cAMP and cAMP-inhibited cGMP 3',5'-cyclic phosphodiesterase 10A (Homo sapiens, UniProt Q9Y233)
Assay: Inhibition of human full length PDE10A2 expressed in African green monkey COS7 cells using [3H]cGMP as substrate preincubated for 30 mins followed by substrate addition measured after 60 mins by scintillation proximity assay
Type: cell-based, COS-7
Method in brief: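 Full-length human PDE10A2 from transfected COS-7 cells, held at -70 °C. [³H]cGMP added, 60 min at rt, stopped with yttrium SPA beads containing ZnSO₄. Counted after ≥120 min settling. Inhibition set against DMSO (0%) and 10 µM papaverine (100%) wells. Duplicate or triplicate.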

Chain of cAMP and cAMP-inhibited cGMP 3',5'-cyclic phosphodiesterase 10A (Q9Y233 whole entry): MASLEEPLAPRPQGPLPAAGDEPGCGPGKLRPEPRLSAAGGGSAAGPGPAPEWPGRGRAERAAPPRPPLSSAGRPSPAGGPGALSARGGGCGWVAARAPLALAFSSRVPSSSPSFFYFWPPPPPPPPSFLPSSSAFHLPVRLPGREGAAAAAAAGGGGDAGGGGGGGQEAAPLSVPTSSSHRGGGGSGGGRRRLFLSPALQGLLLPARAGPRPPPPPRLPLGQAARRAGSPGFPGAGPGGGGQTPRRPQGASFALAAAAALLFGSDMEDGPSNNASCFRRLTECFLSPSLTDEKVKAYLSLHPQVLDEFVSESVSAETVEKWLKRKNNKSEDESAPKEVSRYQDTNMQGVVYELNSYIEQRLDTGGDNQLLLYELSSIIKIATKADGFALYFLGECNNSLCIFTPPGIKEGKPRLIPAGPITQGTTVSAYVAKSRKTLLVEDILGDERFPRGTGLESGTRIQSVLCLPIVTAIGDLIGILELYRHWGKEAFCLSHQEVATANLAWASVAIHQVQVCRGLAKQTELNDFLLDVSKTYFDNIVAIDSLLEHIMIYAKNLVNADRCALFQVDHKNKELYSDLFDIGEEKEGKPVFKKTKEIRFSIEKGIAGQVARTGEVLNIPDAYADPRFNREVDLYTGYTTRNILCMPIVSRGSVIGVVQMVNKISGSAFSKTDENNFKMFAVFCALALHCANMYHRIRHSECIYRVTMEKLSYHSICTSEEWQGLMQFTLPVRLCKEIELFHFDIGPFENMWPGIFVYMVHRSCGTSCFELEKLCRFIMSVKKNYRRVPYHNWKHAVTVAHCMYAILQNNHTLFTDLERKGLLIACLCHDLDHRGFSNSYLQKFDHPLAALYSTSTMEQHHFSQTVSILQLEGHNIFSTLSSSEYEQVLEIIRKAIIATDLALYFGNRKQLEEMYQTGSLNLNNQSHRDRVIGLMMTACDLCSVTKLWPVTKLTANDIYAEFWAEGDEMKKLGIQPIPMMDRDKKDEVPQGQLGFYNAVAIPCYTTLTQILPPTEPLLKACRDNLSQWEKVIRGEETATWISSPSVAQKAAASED

SMILES | IC50
COc1cn(CC2CC2)nc(-c2ccnn2-c2ccccc2)c1=O | 170 nM
COc1cn(C)nc(-c2ccnn2-c2ccccc2)c1=O | 1000 nM
Cn1c(OCCOc2cn(CC3CC3)nc(-c3ccnn3-c3ccccc3)c2=O)nc2ccccc21 | 4.1 nM
Cn1c(CCCOc2cn(CC3CC3)nc(-c3ccnn3-c3ccccc3)c2=O)nc2ccccc21 | 0.81 nM
O=c1c(OCCN2CCn3c2nc2ccccc23)cn(CC2CC2)nc1-c1ccnn1-c1ccccc1 | 0.76 nM
COc1cn(CC(F)(F)F)nc(-c2ccnn2-c2ccccc2)c1=O | 550 nM
Cn1c(CCCCOc2cn(CC3CC3)nc(-c3ccnn3-c3ccccc3)c2=O)nc2ccccc21 | 760 nM

Continued, values first:

IC50 | SMILES
2800 nM | Cn1c(COc2cn(CC3CC3)nc(-c3ccnn3-c3ccccc3)c2=O)nc2ccccc21
25 nM | Cn1c(CCOc2cn(CC3CC3)nc(-c3ccnn3-c3ccccc3)c2=O)nc2ccccc21
2400 nM | COc1cn(-c2ccccc2)nc(-c2ccnn2C)c1=O
130 nM | COc1cn(C2CC2)nc(-c2ccnn2-c2ccccc2)c1=O
